# Assay results as given in ChEMBL document CHEMBL1122545, “N2-(4-Substituted-2,6-dichlorophenyl)-N1,N1-dimethylformamidines as antihypertensive and diuretic agents” (J Med Chem, 1984).
# Values joined by “and” are separate entries in the source; they are usually repeats but may differ in a detail not shown here. Identical values can stand only once.
# Key:
# Rattus norvegicus [1] = experiment: […] activity expressed as K(+) (potassium) excreted in milli equivalents was reported for a duration of 5 hours after administration of a dose of 100 mg/Kg.; format: ADME, organism-based, Urine; conditions: in vivo
# Summary of the method: (§1)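 Male SH rats (Okamoto strain), 16 weeks old, dosed orally by gavage with compound dispersed in 3% starch in normal saline at 2 mL/kg. Oral normal saline load, then individual metabolism cages; 0-5 h urine collected, Na+ and K+ measured by flame photometry. Rats redosed at 24 h without the saline load. MABP and HR taken by femoral arterial puncture under local anesthetic 4 h after the second dose.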
# Rattus norvegicus [2] = experiment: […] activity expressed as Na+(sodium) excreted in milli equivalents was reported for a duration of 5 hours after administration of a dose of 100 mg/Kg; format: ADME, organism-based, Urine; conditions: in vivo; summary of the method: as §1
# Rattus norvegicus [3] = experiment: Diuretic activity was determined expressed as volume of urine excreted in mL was reported at a dose of 100 mg/Kg; format: ADME, organism-based; conditions: in vivo; summary of the method: as §1
# Canis familiaris [4] = experiment: Antihypertensive activity in renal hypertensive dogs and fall in heart rate(HR) was reported at a time duration of 3 hour after peroral administration of 0.1 mg/kg; format: functional, Canis lupus familiaris; conditions: route oral
# Summary of the method: (§2)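 Chronic phase two kidney-one clip Goldblatt renal hypertensive dogs from a standing colony, habituated to the procedure, dosed orally. Arterial blood pressure and heart rate taken by arterial puncture before dosing and repeated at 1, 3 and 5 h after dosing over a 6-h postdosing interval. Maximal falls in MABP and HR recorded.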
# Canis familiaris [5] = experiment: Antihypertensive activity in renal hypertensive dogs and fall in heart rate(HR) was reported at a time duration of 3 hour after peroral administration of 0.2 mg/Kg.; format: functional, Canis lupus familiaris; summary of the method: as §2
# Canis familiaris [6] = experiment: Antihypertensive activity in renal hypertensive dogs and fall in heart rate(HR) was reported at a time duration of 3 hour after peroral administration of 0.3 mg/Kg.; format: functional, Canis lupus familiaris; summary of the method: as §2
# Canis familiaris [7] = experiment: Antihypertensive activity in renal hypertensive dogs and fall in heart rate(HR) was reported at a time duration of 3 hour after peroral administration of 1.0 mg/Kg.; format: functional, Canis lupus familiaris; summary of the method: as §2
# Canis familiaris [8] = experiment: Antihypertensive activity in renal hypertensive dogs and fall in heart rate(HR) was reported at a time duration of 5 hour after peroral administration of 0.1 mg/Kg; format: functional, Canis lupus familiaris; summary of the method: as §2
# Canis familiaris [9] = experiment: Antihypertensive activity in renal hypertensive dogs and fall in heart rate(HR) was reported at a time duration of 5 hour after peroral administration of 0.2 mg/Kg.; format: functional, Canis lupus familiaris; summary of the method: as §2
# Canis familiaris [10] = experiment: Antihypertensive activity in renal hypertensive dogs and fall in heart rate(HR) was reported at a time duration of 5 hour after peroral administration of 0.3 mg/Kg.; format: functional, Canis lupus familiaris; summary of the method: as §2
# Canis familiaris [11] = experiment: Antihypertensive activity in renal hypertensive dogs and fall in heart rate(HR) was reported at a time duration of 5 hour after peroral administration of 1.0 mg/Kg.; format: functional, Canis lupus familiaris; summary of the method: as §2
# Canis familiaris [12] = experiment: Antihypertensive activity in renal hypertensive dogs and maximal fall in mean arterial blood pressure (MABP) was reported at a time duration of 1 hour after peroral administration of 0.2 mg/Kg.; format: functional, Canis lupus familiaris, Artery; summary of the method: as §2
# Canis familiaris [13] = experiment: Antihypertensive activity in renal hypertensive dogs and maximal fall in mean arterial blood pressure (MABP) was reported at a time duration of 1 hour after peroral administration of 0.3 mg/Kg.; format: functional, Canis lupus familiaris, Artery; summary of the method: as §2
# Canis familiaris [14] = experiment: Antihypertensive activity in renal hypertensive dogs and maximal fall in mean arterial blood pressure (MABP) was reported at a time duration of 1 hour after peroral administration of 1.0 mg/Kg.; format: functional, Canis lupus familiaris, Artery; summary of the method: as §2
# Canis familiaris [15] = experiment: Antihypertensive activity in renal hypertensive dogs and maximal fall in mean arterial blood pressure (MABP) was reported at a time duration of 3 hour after peroral administration of 0.1 mg/Kg; format: functional, Canis lupus familiaris, Artery; summary of the method: as §2
# Canis familiaris [16] = experiment: Antihypertensive activity in renal hypertensive dogs and maximal fall in mean arterial blood pressure (MABP) was reported at a time duration of 3 hour after peroral administration of 0.2 mg/Kg.; format: functional, Canis lupus familiaris, Artery; summary of the method: as §2
# Canis familiaris [17] = experiment: Antihypertensive activity in renal hypertensive dogs and maximal fall in mean arterial blood pressure (MABP) was reported at a time duration of 3 hour after peroral administration of 0.3 mg/Kg.; format: functional, Canis lupus familiaris, Artery; summary of the method: as §2
# Canis familiaris [18] = experiment: Antihypertensive activity in renal hypertensive dogs and maximal fall in mean arterial blood pressure (MABP) was reported at a time duration of 5 hour after peroral administration of 0.2 mg/Kg.; format: functional, Canis lupus familiaris, Artery; summary of the method: as §2
# Canis familiaris [19] = experiment: Antihypertensive activity in renal hypertensive dogs and maximal fall in mean arterial blood pressure (MABP) was reported at a time duration of 5 hour after peroral administration of 0.3 mg/Kg; format: functional, Canis lupus familiaris, Artery
# Summary of the method: (§3)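 Chronic-phase two kidney-one clip Goldblatt renal hypertensive dogs from a standing colony, habituated to the procedure. Mean arterial pressure and heart rate taken by direct arterial puncture before dosing and again 1, 3 and 5 h after oral dosing; maximal fall recorded over the 6-h postdosing interval.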
# Canis familiaris [20] = experiment: Antihypertensive activity in renal hypertensive dogs and maximal fall in mean arterial blood pressure (MABP) was reported at a time duration of 5 hour after peroral administration of 1.0 mg/Kg.; format: functional, Canis lupus familiaris, Artery; summary of the method: as §3
# Canis familiaris [21] = experiment: Antihypertensive activity in renal hypertensive dogs and fall in heart rate(HR) was reported at a time duration of 0 hour after peroral administration of 0.1 mg/Kg.; format: functional, Canis lupus familiaris; summary of the method: as §2
# Canis familiaris [22] = experiment: Antihypertensive activity in renal hypertensive dogs and fall in heart rate(HR) was reported at a time duration of 0 hour after peroral administration of 0.2 mg/Kg.; format: functional, Canis lupus familiaris; summary of the method: as §2
# Canis familiaris [23] = experiment: Antihypertensive activity in renal hypertensive dogs and fall in heart rate(HR) was reported at a time duration of 0 hour after peroral administration of 1.0 mg/Kg.; format: functional, Canis lupus familiaris; summary of the method: as §2
# Canis familiaris [24] = experiment: Antihypertensive activity in renal hypertensive dogs and fall in heart rate(HR) was reported at a time duration of 1 hour after peroral administration of 0.1 mg/kg.; format: functional, Canis lupus familiaris; conditions: route oral; summary of the method: as §2
# Canis familiaris [25] = experiment: Antihypertensive activity in renal hypertensive dogs and fall in heart rate(HR) was reported at a time duration of 1 hour after peroral administration of 0.2 mg/kg.; format: functional, Canis lupus familiaris; conditions: route oral; summary of the method: as §2
# Canis familiaris [26] = experiment: Antihypertensive activity in renal hypertensive dogs and fall in heart rate(HR) was reported at a time duration of 1 hour after peroral administration of 0.3 mg/Kg.; format: functional, Canis lupus familiaris; summary of the method: as §2
# Canis familiaris [27] = experiment: Antihypertensive activity in renal hypertensive dogs and fall in heart rate(HR) was reported at a time duration of 1 hour after peroral administration of 1.0 mg/Kg.; format: functional, Canis lupus familiaris; summary of the method: as §2
# Canis familiaris [28] = experiment: Antihypertensive activity in renal hypertensive dogs and maximal fall in mean arterial blood pressure (MABP) was reported at a time duration of 0 hour after peroral administration of 0.1 mg/Kg; format: functional, Canis lupus familiaris, Artery; summary of the method: as §2
# Canis familiaris [29] = experiment: Antihypertensive activity in renal hypertensive dogs and maximal fall in mean arterial blood pressure (MABP) was reported at a time duration of 0 hour after peroral administration of 0.2 mg/Kg.; format: functional, Canis lupus familiaris, Artery; summary of the method: as §2
# Canis familiaris [30] = experiment: Antihypertensive activity in renal hypertensive dogs and maximal fall in mean arterial blood pressure (MABP) was reported at a time duration of 0 hour after peroral administration of 0.3 mg/Kg.; format: functional, Canis lupus familiaris, Artery; summary of the method: as §2
# Canis familiaris [31] = experiment: Antihypertensive activity in renal hypertensive dogs and maximal fall in mean arterial blood pressure (MABP) was reported at a time duration of 0 hour after peroral administration of 1.0 mg/Kg.; format: functional, Canis lupus familiaris, Artery; summary of the method: as §2
# Canis familiaris [32] = experiment: Antihypertensive activity in renal hypertensive dogs and maximal fall in mean arterial blood pressure (MABP) was reported at a time duration of 1 hour after peroral administration of 0.1 mg/Kg.; format: functional, Canis lupus familiaris, Artery; summary of the method: as §2
# Rattus norvegicus [33] = experiment: Antihypertensive activity determined as heart rate in SH rats, was reported at a dose of 100 mg/Kg; format: functional; summary of the method: as §1
# Rattus norvegicus [34] = experiment: Antihypertensive activity in SH rats, and mean arterial blood pressure was reported at a dose of 100 mg/Kg; format: functional, Artery; summary of the method: as §1
# Canis familiaris [35] = experiment: Antihypertensive activity in renal hypertensive dogs and fall in heart rate(HR) was reported at a time duration of 0 hour after peroral administration of 0.3 mg/kg.; format: functional, Canis lupus familiaris; conditions: route oral; summary of the method: as §2
# Canis familiaris [36] = experiment: Antihypertensive activity in renal hypertensive dogs and maximal fall in mean arterial blood pressure (MABP) was reported at a time duration of 3 hour after peroral administration of 1.0 mg/Kg.
compound,measurement,setting,value
CN(C)/C=N/c1c(Cl)cc(NCc2ccc(N(C)C)cc2Cl)cc1Cl,Diuretic activity,Rattus norvegicus [1],0.47 m equiv
same,Diuretic activity,Rattus norvegicus [2],1.89 m equiv
same,Diuretic activity,Rattus norvegicus [3],22.3 mL
same,HR,Canis familiaris [4],96 bpm
same,HR,Canis familiaris [5],58 bpm
same,HR,Canis familiaris [6],63 bpm
same,HR,Canis familiaris [7],47 bpm
same,HR,Canis familiaris [8],113 bpm
same,HR,Canis familiaris [9],65 bpm
same,HR,Canis familiaris [10],60 bpm
same,HR,Canis familiaris [11],66 bpm
same,MABP,Canis familiaris [12],123 mmHg
same,MABP,Canis familiaris [13],111 mmHg
same,MABP,Canis familiaris [14],108 mmHg
same,MABP,Canis familiaris [15],135 mmHg and 144 mmHg
same,MABP,Canis familiaris [16],129 mmHg
same,MABP,Canis familiaris [17],128 mmHg
same,MABP,Canis familiaris [18],147 mmHg
same,MABP,Canis familiaris [19],132 mmHg
same,MABP,Canis familiaris [20],128 mmHg
same,HR,Canis familiaris [21],120 bpm
same,HR,Canis familiaris [22],79 bpm
same,HR,Canis familiaris [23],110 bpm
same,HR,Canis familiaris [24],100 bpm
same,HR,Canis familiaris [25],56 bpm
same,HR,Canis familiaris [26],60 bpm
same,HR,Canis familiaris [27],60 bpm
same,MABP,Canis familiaris [28],146 mmHg
same,MABP,Canis familiaris [29],152 mmHg
same,MABP,Canis familiaris [30],148 mmHg
same,MABP,Canis familiaris [31],140 mmHg
same,MABP,Canis familiaris [32],126 mmHg
same,HR,Rattus norvegicus [33],310 beats min-1
same,MABP,Rattus norvegicus [34],116 mmHg
same,HR,Canis familiaris [35],94 bpm
same,MABP,Canis familiaris [36],114 mmHg
